Here are results for 15 compounds from ChEMBL document CHEMBL1955746, “Synthesis and P2Y₂ receptor agonist activities of uridine 5'-phosphonate analogues” (Bioorg Med Chem, 2012).

Structures are written as SMILES. The source made the active and inactive calls. No cut-off for these calls is given here.

Holding throughout (assay type): functional, cell-based
In assay [1] the target is T1, P2Y purinoceptor 2 (Homo sapiens, UniProt P41231). As to the kind of experiment: Agonist activity at human P2Y2 receptor expressed in human 1321N1 cells assessed as stimulation of PLC-induced [3H]inositol phosphate production after 30 mins by scintillation counting. In a few lines:
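Stable 1321N1 astrocytoma lines made by retroviral expression of the receptor. Cells plated 20,000/well two days ahead and labelled 16 h in serum-free, inositol-free DMEM with 1.0 μCi [3H]myo-inositol. Agonist added in HBSS with 100 mM Hepes pH 7.3 (five-fold stock) and 50 mM LiCl, 30 min at 37°C. Stopped with cold 50 mM formic acid, neutralized, Dowex columns. EC50 by non-linear regression, triplicates, ≥3 experiments.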

For assay [2], the target named is T1, P2Y purinoceptor 2. As to the kind of experiment: Agonist activity at human P2Y2 receptor expressed in human 1321N1 cells assessed as stimulation of PLC-induced [3H]inositol phosphate production at 100 uM after 30 mins by scintillation counting relative to UTP. In a few lines: (§1)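 Retrovirally generated stable 1321N1 lines labelled 16 h with 1.0 μCi [3H]myo-inositol in inositol-free DMEM. Analogues at 100 μM, 30 min at 37°C in Hepes pH 7.3/HBSS with LiCl. Total [3H]inositol phosphates taken by formic acid extraction and Dowex anion exchange, then scintillation counting. P2Y2 and P2Y4 responses expressed as % of 100 nM UTP; P2Y6 as % of 1 μM UDP. Mean ± S.E.M., ≥3 experiments.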

The target of assay [3] is P2Y purinoceptor 4 (Homo sapiens) (UniProt P51582). As to the kind of experiment: Agonist activity at human P2Y4 receptor expressed in human 1321N1 cells assessed as stimulation of PLC-induced [3H]inositol phosphate production at 100 uM after 30 mins by scintillation counting. In a few lines: as §1
Assay [4] concerns the target P2Y purinoceptor 6 (Homo sapiens) (UniProt Q15077). Put plainly: Agonist activity at human P2Y6 receptor expressed in human 1321N1 cells assessed as stimulation of PLC-induced [3H]inositol phosphate production at 100 uM after 30 mins by scintillation counting. In outline: as §1

T1 sequence (P41231 whole entry): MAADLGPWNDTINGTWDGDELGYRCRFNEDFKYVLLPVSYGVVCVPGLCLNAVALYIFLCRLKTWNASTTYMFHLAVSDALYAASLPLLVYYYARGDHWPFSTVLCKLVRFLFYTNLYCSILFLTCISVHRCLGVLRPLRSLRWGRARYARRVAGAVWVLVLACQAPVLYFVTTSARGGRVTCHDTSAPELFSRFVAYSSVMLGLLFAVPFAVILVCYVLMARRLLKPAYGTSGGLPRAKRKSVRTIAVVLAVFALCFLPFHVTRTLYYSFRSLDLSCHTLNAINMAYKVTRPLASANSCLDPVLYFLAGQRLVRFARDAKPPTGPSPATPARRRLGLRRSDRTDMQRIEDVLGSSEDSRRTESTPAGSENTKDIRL
P2Y purinoceptor 4 (Homo sapiens), sequence (P51582 whole entry): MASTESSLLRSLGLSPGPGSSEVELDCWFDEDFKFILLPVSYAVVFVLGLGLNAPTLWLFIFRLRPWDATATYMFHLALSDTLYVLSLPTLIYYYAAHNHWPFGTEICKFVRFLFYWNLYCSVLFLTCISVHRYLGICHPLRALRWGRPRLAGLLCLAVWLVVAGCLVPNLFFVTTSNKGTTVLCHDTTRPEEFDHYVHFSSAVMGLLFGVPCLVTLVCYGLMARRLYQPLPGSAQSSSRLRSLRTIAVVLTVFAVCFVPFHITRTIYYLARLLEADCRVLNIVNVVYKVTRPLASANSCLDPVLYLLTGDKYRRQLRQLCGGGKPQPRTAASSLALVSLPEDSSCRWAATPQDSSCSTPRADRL
P2Y purinoceptor 6 (Homo sapiens), sequence (Q15077 whole entry): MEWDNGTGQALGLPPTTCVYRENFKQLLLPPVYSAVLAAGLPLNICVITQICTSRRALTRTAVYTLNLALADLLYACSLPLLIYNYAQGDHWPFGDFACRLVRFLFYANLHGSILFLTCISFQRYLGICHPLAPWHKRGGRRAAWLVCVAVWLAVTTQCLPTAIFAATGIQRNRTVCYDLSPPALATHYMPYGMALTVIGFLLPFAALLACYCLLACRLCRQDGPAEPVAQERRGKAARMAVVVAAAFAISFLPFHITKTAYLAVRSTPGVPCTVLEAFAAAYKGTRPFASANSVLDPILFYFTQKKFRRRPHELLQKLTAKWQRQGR

Regarding `O=c1[nH]c(=O)n([C@@H]2O[C@H](CCP(=O)(O)O)[C@@H](O)[C@H]2O)cc1/C=C/c1ccccc1`, the EC50 (usually the concentration that produces a half-maximal response) on P2Y purinoceptor 2 [1] came to 3100 nM. Further, the maximal response (Emax) (usually the size of the effect at its maximum, as opposed to the concentration needed) on P2Y purinoceptor 2 [2] stood at 41%. For the same compound, the outcome in assay [3] and in assay [4] was inactive.

For `O=c1[nH]c(=O)n([C@@H]2O[C@H](CCP(=O)(O)O)[C@@H](O)[C@H]2O)cc1-c1ccc2ccccc2c1`, the EC50 at P2Y purinoceptor 2 [1] was determined as 2100 nM. Moreover, on P2Y purinoceptor 2 [2], the Emax is 54%. The outcome in assay [3] and in assay [4] was inactive.

`N[C@@H]1[C@H](O)[C@@H](CCP(=O)(O)O)O[C@H]1n1ccc(=O)[nH]c1=O`: at P2Y purinoceptor 2 [1], the EC50 is more than 20000 nM. The Emax on P2Y purinoceptor 2 [2] is 9%. Besides, the result in assay [3] and in assay [4] was inactive.

With `O=c1[nH]c(=O)n([C@@H]2O[C@H](CCP(=O)(O)O)[C@@H](O)[C@H]2O)cc1-c1ccco1`, on P2Y purinoceptor 2 [1], the EC50 is 700 nM. Moreover, the Emax at P2Y purinoceptor 2 [2] stood at 45%. In addition, the outcome in assay [3] and in assay [4] was inactive.

For `O=c1ccn([C@@H]2O[C@H](COP(=O)(O)OP(=O)(O)O)[C@@H](O)[C@H]2O)c(=O)[nH]1`, the outcome in assay [4] was inactive.

For the compound `O=c1ccn([C@@H]2O[C@H](OCP(=O)(O)O)[C@@H](O)[C@H]2O)c(=O)[nH]1`, on P2Y purinoceptor 2 [1], the EC50 was more than 20000 nM. At P2Y purinoceptor 2 [2], the Emax worked out at 19%. Further, the outcome in assay [3] and in assay [4] was inactive.

With `O=c1[nH]c(=O)n([C@@H]2O[C@H](CCP(=O)(O)O)[C@@H](O)[C@H]2O)cc1-c1cccs1`, the EC50 at P2Y purinoceptor 2 [1] turned out to be 500 nM. Moreover, the Emax at P2Y purinoceptor 2 [2] came out at 35%. Moreover, the outcome in assay [3] and in assay [4] was inactive.

For the compound `O=c1ccn([C@H]2[C@H](O)[C@H](O)[C@]3(CCP(=O)(O)O)C[C@H]23)c(=O)[nH]1`, the EC50 at P2Y purinoceptor 2 [1] came out at 4000 nM.

Turning to `Cc1ccc(-c2cn([C@@H]3O[C@H](CCP(=O)(O)O)[C@@H](O)[C@H]3O)c(=O)[nH]c2=O)cc1`, the EC50 at P2Y purinoceptor 2 [1] was 1000 nM. Further, at P2Y purinoceptor 2 [2], the maximum response (Emax) worked out at 41%. The outcome in assay [3] and in assay [4] was inactive.

Take `O=c1[nH]c(=O)n([C@@H]2O[C@H](CCP(=O)(O)O)[C@@H](O)[C@H]2O)cc1-c1csc2ccccc12`: the EC50 on P2Y purinoceptor 2 [1] was more than 20000 nM. Further, at P2Y purinoceptor 2 [2], the Emax came out at 45%. Also, the result in assay [3] and in assay [4] was inactive.

`O=c1[nH]c(=O)n([C@@H]2O[C@H](CCP(=O)(O)O)[C@@H](O)[C@H]2O)cc1-c1ccc(F)cc1`: the EC50 on P2Y purinoceptor 2 [1] came to 400 nM. Moreover, at P2Y purinoceptor 2 [2], the Emax came to 43%. Moreover, the outcome in assay [3] and in assay [4] was inactive.

Regarding `O=c1[nH]c(=O)n([C@@H]2O[C@H](CCP(=O)(O)O)[C@@H](O)[C@H]2O)cc1-c1ccccc1`, the EC50 at P2Y purinoceptor 2 [1] worked out at 1500 nM. For the same compound, the Emax on P2Y purinoceptor 2 [2] came to 53%. In addition, the result in assay [3] and in assay [4] was inactive.

In the case of `O=c1ccn([C@@H]2O[C@H](COP(=O)(O)OP(=O)(O)OP(=O)(O)O)[C@@H](O)[C@H]2O)c(=O)[nH]1` [URIDINE TRIPHOSPHATE], on P2Y purinoceptor 2 [1], the EC50 is 20 nM.

As for `O=c1ccn([C@@H]2O[C@H](CCP(=O)(O)O)[C@@H](O)[C@H]2Cl)c(=O)[nH]1`, the EC50 at P2Y purinoceptor 2 [1] was more than 20000 nM. For the same compound, at P2Y purinoceptor 2 [2], the Emax was found to be 9%. Further, the outcome in assay [3] and in assay [4] was inactive.

For `O=c1ccn([C@@H]2O[C@H](CCP(=O)(O)O)[C@@H](O)[C@H]2O)c(=O)[nH]1`, the EC50 at P2Y purinoceptor 2 [1] came out at 5100 nM. For the same compound, at P2Y purinoceptor 2 [2], the Emax came out at 32%.
